# Source: ChEMBL document CHEMBL4665801, “Pyrazole-Based Lactate Dehydrogenase Inhibitors with Optimized Cell Activity and Pharmacokinetic Properties” (J Med Chem, 2020)
# The source made the active and inactive calls.
# What was measured:
# [1] = tested on: A673; experiment: Cytotoxicity against human A673 cells assessed as reduction in cell viability after 48 hrs by CellTiter-Glo assay; assay type: functional, cell-based; settings: A673, 48 h
# [2] = biological target: T1, L-lactate dehydrogenase A chain (Homo sapiens, UniProt P00338); experiment: Inhibition of recombinant human LDHA using sodium pyruvate as substrate preincubated for 5 mins followed by diaphorase/resazurin addition and measured after 20 mins by fluorescence based assay
# [3] = Oral bioavailability in CD-1 mouse at 50 mg/kg and measured up to 24 hrs by LC/MS-MS analysis; assay type: ADME, organism-based; settings: in vivo
# Outline: (§1)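 Male CD1 mice, about 6–8 weeks old and 20–30 g, were dosed PO at 40 or 50 mg/kg in 0.1 M NaOH in PBS, pH 7–8.5, prepared the same day. Three mice per cohort. Dorsal metatarsal vein blood was collected into heparin at 15, 30 min and 1, 2, 4, 8, 12, 24 h. Plasma was spun at 4 °C, frozen at –75 °C and quantified by LC–MS/MS.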
# [4] = Cmax in CD-1 mouse at 50 mg/kg, po and measured up to 24 hrs by LC/MS-MS analysis; assay type: ADME, organism-based; design: route oral, dose 50 mg/kg, time <=24; settings: in vivo; outline: as §1
# [5] = Terminal half life in CD-1 mouse at 50 mg/kg, po and measured up to 24 hrs by LC/MS-MS analysis; assay type: ADME, organism-based; settings: in vivo
# Outline: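 Male CD1 mice, about 6–8 weeks old and 20–30 g, were dosed PO at 40 or 50 mg/kg in 0.1 M NaOH in PBS, pH 7–8.5, prepared the same day. Three mice per cohort. Plasma was spun at 4 °C, frozen at –75 °C and quantified by LC–MS/MS.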
# [6] = species: Sus scrofa; experiment: Inhibition of porcine heart MDH using malic acid as substrate preincubated for 10 mins followed by substrate addition and measured after 5 mins by resazurin based fluorescence based assay; settings: time 15.0 min
# [7] = Terminal half life in CD-1 mouse at 10 mg/kg, iv and measured up to 24 hrs by LC/MS-MS analysis; assay type: ADME, organism-based; settings: in vivo
# Outline: (§2)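 Male CD1 mice, about 6–8 weeks old and 20–30 g, received 10 mg/kg IV in 0.1 M NaOH in PBS adjusted to pH 7–8.5, made fresh on the day of dosing. Three mice per cohort. Blood was taken from the dorsal metatarsal vein at 5, 15, 30 min and 1, 2, 4, 8, 12, 24 h into heparin tubes. Plasma was spun at 4 °C, stored at –75 °C and analysed by LC–MS/MS. For IV dosing Cmax = C0.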
# [8] = Cmax in CD-1 mouse at 10 mg/kg, iv and measured up to 24 hrs by LC/MS-MS analysis; assay type: ADME, organism-based; design: route intravenous, dose 10 mg/kg, time <=24; settings: in vivo; outline: as §2
# [9] = biological target: T1, L-lactate dehydrogenase A chain; experiment: Inhibition of LDHA in human MIA PaCa-2 cells assessed as decrease in lactate production incubated for 2 hrs by lactate oxidase-coupled fluorescence based assay; assay type: cell-based
# [10] = biological target: T1, L-lactate dehydrogenase A chain; experiment: Inhibition of LDHA in human A673 cells assessed as decrease in lactate production incubated for 2 hrs by lactate oxidase-coupled fluorescence based assay; assay type: cell-based
# [11] = Volume of distribution at steady state in CD-1 mouse at 10 mg/kg, iv and measured up to 24 hrs by LC/MS-MS analysis; assay type: ADME, organism-based; settings: in vivo; outline: as §2
# [12] = AUClast in CD-1 mouse at 50 mg/kg, po and measured up to 24 hrs by LC/MS-MS analysis; assay type: ADME, organism-based; design: route oral, dose 50 mg/kg, time <=24; settings: in vivo; outline: as §1
# [13] = biological target: T1, L-lactate dehydrogenase A chain; experiment: Inhibition of GS[HiBiT]GS-tagged LDHA (unknown origin) expressed in HEK-293T cells measured after 1 hr by […]; assay type: cell-based
# Outline: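 HEK293T cells were transiently transfected for 24 h with CMV-driven LDHA carrying a C-terminal GS[HiBiT]GS tag, then reseeded at 2500 cells/well in DPBS with Ca/Mg and 1 g/L glucose. […] Cells were lysed with NP40, and 11S (100 nM final) plus furimazine was added.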
# [14] = AUClast in CD-1 mouse at 10 mg/kg, iv and measured up to 24 hrs by LC/MS-MS analysis; assay type: ADME, organism-based; design: route intravenous, dose 10 mg/kg, time <=24; settings: in vivo; outline: as §2
# [15] = biological target: L-lactate dehydrogenase B chain (Homo sapiens) (UniProt P07195); experiment: Inhibition of recombinant human LDHB using sodium pyruvate as substrate preincubated for 5 mins followed by diaphorase/resazurin addition and measured after 20 mins by fluorescence based assay
# [16] = tested on: MIA PaCa-2; experiment: Cytotoxicity against human MIA PaCa-2 cells assessed as reduction in cell viability after 48 hrs by CellTiter-Glo assay; assay type: functional, cell-based; settings: MIA PaCa-2, 48 h
# [17] = tested on: Mus musculus; experiment: In vivo inhibition of LDH in human A673 cells xenografted athymic nude CrTac:NCr-Foxn1nu mouse assessed as reduction in tumor LDH activity at 50 mg/kg, iv after 6 hrs by UV-VIS spectrometric method relative to control; assay type: functional
# Outline: (§3)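 Female athymic nude mice carried SQ A673 flank xenografts (2 million cells) and received a single IV dose of 50 mg/kg in PBS-based vehicle. Four mice per time point were sacrificed at 1, 3, 6 and 24 h. Frozen tumor (10–50 mg) was pulverized and lysed in PBS pH 7.4 with 0.1% Triton X-100 on ice for 1 h. Cleared lysate (10–20 μg) was assayed with 10 mM pyruvate and 0.3 mM final NADH, reading NADH oxidation at 340 nm at 37 °C.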
# [18] = tested on: Mus musculus; experiment: In vivo inhibition of LDH in human A673 cells xenografted athymic nude CrTac:NCr-Foxn1nu mouse assessed as reduction in tumor LDH activity at 50 mg/kg, iv after 1 hr by NADH-based UV-VIS spectrometric method relative to control; assay type: functional, organism-based; outline: as §3
# Sequence of L-lactate dehydrogenase B chain (Homo sapiens) (P07195 2-334 limits assumed): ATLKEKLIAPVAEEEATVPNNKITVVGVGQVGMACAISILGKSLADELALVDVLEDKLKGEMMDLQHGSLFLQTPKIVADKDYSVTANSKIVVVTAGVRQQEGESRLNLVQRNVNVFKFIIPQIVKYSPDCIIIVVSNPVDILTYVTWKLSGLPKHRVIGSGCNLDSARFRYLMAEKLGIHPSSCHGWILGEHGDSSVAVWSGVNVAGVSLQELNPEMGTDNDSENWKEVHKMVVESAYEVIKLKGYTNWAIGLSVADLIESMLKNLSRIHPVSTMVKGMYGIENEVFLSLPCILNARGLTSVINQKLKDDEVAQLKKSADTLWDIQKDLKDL
SMILES,IC50 [1] [nM],IC50 [2] [nM],F [3] [%],Cmax [4] [ng/mL],beta t1/2 [5] [h],inhibition [6],beta t1/2 [7] [h],Cmax [8] [ng/mL],IC50 [9] [nM],IC50 [10] [nM],Vdss [11] [L/kg],AUClast [12] [ng·h/mL],IC50 [13] [nM],AUClast [14] [ng·h/mL],inhibition [15],IC50 [16] [nM],inhibition [17],inhibition [18]
Cc1ccc(C#Cc2cccc(-c3nn(-c4nc(C(=O)O)cs4)c(CCC4CC4)c3Cc3ccc(S(N)(=O)=O)c(F)c3)c2)s1,187,117,42,6850,3.7,inactive,5.8,58200,172,174,1.47,20030,152,9600,Active,–,–,–
Cc1ccc(C#Cc2cc(-c3nn(-c4nc(C(=O)O)cs4)c(CCC4CC4)c3Cc3ccc(S(N)(=O)=O)c(F)c3)ccc2F)s1,218,202,37,4730,3.2,inactive,6.5,35300,197,390,2.5,12240,200,6650,Active,226,Active,Active
Cc1ccc(C#Cc2cccc(-c3nn(-c4nc(C(=O)O)cs4)c(CC4CC4)c3Cc3ccc(S(N)(=O)=O)c(F)c3)c2)o1,285,36,89,2280,3.7,inactive,5,4570,432,450,12.5,10170,168,2280,Active,296,–,–
C/C=C/c1cc(-c2nn(-c3nc(C(=O)O)cs3)c(CC3CC3)c2Cc2ccc(S(N)(=O)=O)c(F)c2)ccc1F,614,11,–,–,–,inactive,–,–,321,405,–,–,126,–,Active,528,Active,Active
Cn1cc(C#Cc2cc(-c3nn(-c4nc(C(=O)O)cs4)c(CC4CC4)c3Cc3ccc(S(N)(=O)=O)c(F)c3)ccc2F)cn1,593,9,–,–,–,inactive,–,–,1140,1600,–,–,189,–,Active,619,–,–
Cc1ncc(C#Cc2cc(-c3nn(-c4nc(C(=O)O)cs4)c(CC4CC4)c3Cc3ccc(S(N)(=O)=O)c(F)c3)ccc2F)s1,569,33,38,1820,3.2,inactive,5.75,5500,867,937,13.9,3440,–,1820,Active,488,–,–
CCCC#Cc1cc(-c2nn(-c3nc(C(=O)O)cs3)c(CC3CC3)c2Cc2ccc(S(N)(=O)=O)c(F)c2)ccc1F,833,24,–,–,–,inactive,–,–,361,420,–,–,106,–,Active,746,Active,Active
NS(=O)(=O)c1ccc(Cc2c(-c3ccc(F)c(C#CC4CC4)c3)nn(-c3nc(C(=O)O)cs3)c2CC2CC2)cc1F,132,9,–,–,–,inactive,–,–,554,695,–,–,100,–,Active,323,–,–
